Data reported in ChEMBL document CHEMBL1268829, “Design, synthesis and activity of benzothiazole-based inhibitors of NO production in LPS-activated macrophages” (Bioorg Med Chem Lett, 2010).
The source made the active and inactive calls. The calls are words filed in the database; no cut-off is given here.

Legend:
[1] = test system: RAW264.7; test: Inhibition of LPS-induced nitric oxide production in mouse RAW264.7 cells after 20 hrs by Griess method; format: functional, cell-based; settings: RAW264.7, 20 h
Outline: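 Cells plated at 1 × 10⁵ cells/mL in 10% FBS-DMEM for 24 h, then switched to 1% FBS medium. Incubated 20 h with LPS (1 μg/mL) with or without compound. Supernatant nitrite read with Griess reagent, 10 min at room temperature, absorbance 570 nm, against a sodium nitrite standard. IC₅₀ from dose–response curve.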

[2] = test system: RAW264.7; test: Inhibition of LPS-induced nitric oxide production in mouse RAW264.7 cells at 20 uM after 20 hrs by Griess method; format: functional; settings: RAW264.7, 20 h
Outline: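 Cells plated at 1 × 10⁵ cells/mL in 10% FBS-DMEM for 24 h, then given 1% FBS medium with compound at 20 μM plus LPS (1 μg/mL) for 20 h. Supernatant nitrite read by Griess reagent at 570 nm against a sodium nitrite standard. Percent inhibition relative to LPS control, n = 3.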

[3] = test system: RAW264.7; test: Inhibition of LPS-induced COX2 mRNA expression in mouse RAW264.7 cells at 20 uM pretreated for 6 hrs before LPS challenge by RT-PCR; format: functional, cell-based
[4] = test system: RAW264.7; test: Inhibition of LPS-induced iNOS mRNA expression in mouse RAW264.7 cells at 20 uM pretreated for 6 hrs before LPS challenge by RT-PCR; format: functional, cell-based
[5] = test system: RAW264.7; test: Inhibition of I-kappaB-alpha degradation in LPS-induced mouse RAW264.7 cells at 20 uM pretreated for 30 mins before LPS challenge for 30 mins by Western blotting; format: cell-based
Outline: (§1)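 Cells pretreated 30 min with compound at 20 μM, then LPS (1 μg/mL) for 30 min. Cytoplasmic IκB-α and nuclear p65 measured by Western blot. Levels normalized to PARP.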

[6] = test system: RAW264.7; test: Inhibition of LPS-induced iNOS mRNA expression in mouse RAW264.7 cells at 20 uM treated after LPS challenge by RT-PCR; format: functional, cell-based
Outline: (§2)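 Cells at 1.8 × 10⁶ per 60 mm dish stimulated 6 h with LPS (1 μg/mL) with or without compound (20 μM). Total RNA taken for RT-PCR of iNOS, COX-2 and β-actin: 25 cycles of 94 °C, 55 °C and 72 °C, 30 s each. Products resolved on 2% agarose.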

[7] = test system: RAW264.7; test: Inhibition of sNFkappaB nuclear translocation in LPS-induced mouse RAW264.7 cells at 20 uM pretreated for 30 mins before LPS challenge for 30 mins by Western blotting; format: cell-based; outline: as §1
[8] = test system: RAW264.7; test: Inhibition of LPS-induced iNOS expression in mouse RAW264.7 cells at 20 uM treated for 20 hrs during LPS activation by Western blot; format: functional, cell-based
Outline: (§3)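 RAW 264.7 cells given compound (20 μM) during 20 h LPS (1 μg/mL) activation, then washed and lysed. 20 μg lysate protein run on 8% SDS-PAGE and blotted to PVDF. Probed for iNOS, COX-2 and actin, with ECL detection.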

[9] = test system: RAW264.7; test: Inhibition of LPS-induced COX2 expression in mouse RAW264.7 cells at 20 uM treated for 20 hrs during LPS activation by Western blot; format: functional, cell-based; outline: as §3
[10] = test system: RAW264.7; test: Inhibition of LPS-induced COX2 mRNA expression in mouse RAW264.7 cells at 20 uM treated after LPS challenge by RT-PCR; format: functional, cell-based; outline: as §2

SMILES	IC50 [1]	inhibition at 20 µM [2]	other results
O=C(Cc1ccc2c(c1)OCO2)Nc1ccccc1COc1cccc2scnc12	72.3 µM	32.5%	
c1ccc(CNc2ccccc2COc2cccc3scnc23)cc1	17.2 µM	55.8%	inhibition [3]: Active; inhibition [4]: Active; inhibition [5]: Active; inhibition [6]: inactive; inhibition [7]: Active; inhibition [8]: Active; inhibition [9]: Active; inhibition [10]: inactive
COc1ccc2[nH]cc(CC(=O)Nc3ccccc3COc3cccc4scnc34)c2c1		36.4%	
Cc1ccc(COc2cccc3sc(N)nc23)cc1		14.4%	
O=C(Cc1ccc2c(c1)OCO2)N(Cc1ccccc1)c1ccccc1COc1cccc2scnc12	21.2 µM	54.9%	
COc1ccc2[nH]cc(CC(=O)Nc3cccc(COc4cccc5scnc45)c3)c2c1	4.2 µM	75.9%	inhibition [3]: Active; inhibition [4]: Active; inhibition [5]: Active; inhibition [6]: inactive; inhibition [7]: Active; inhibition [8]: Active; inhibition [9]: Active; inhibition [10]: inactive
Nc1ccccc1COc1cccc2scnc12		15.2%	
Cc1ccc(COc2cccc3scnc23)cc1		10.4%	
Nc1cccc(COc2cccc3scnc23)c1		32.9%	
CS(=O)(=O)Nc1ccccc1COc1cccc2scnc12		0.4%	
COc1ccc(CCC(=O)Nc2ccccc2COc2cccc3scnc23)cc1OC		11.6%	
Nc1nc2c(O)cccc2s1		11.4%	
Oc1cccc2scnc12		8.6%	
COc1cccc2scnc12		18.6%	
COc1ccc(/C=C/C(=O)Nc2ccccc2COc2cccc3scnc23)cc1OC		44.7%	
O=C(Cc1ccc2c(c1)OCO2)Nc1cccc(COc2cccc3scnc23)c1	23.6 µM	58.9%	
c1ccc(COc2cccc3scnc23)cc1		12.3%	
CC(=O)Nc1ccccc1COc1cccc2scnc12		3.7%	
COc1ccc(/C=C/C(=O)N(Cc2ccccc2)c2ccccc2COc2cccc3scnc23)cc1OC	20.9 µM	39.8%	inhibition [3]: Active; inhibition [4]: Active; inhibition [5]: Active; inhibition [6]: inactive; inhibition [7]: Active; inhibition [8]: Active; inhibition [9]: Active; inhibition [10]: inactive
